Source: ChEMBL document CHEMBL6083225, “Copper selective 8-aminoquinoline based tetradentate chelators as anticancer agents” (RSC Med Chem, 2024)
Active and inactive are the calls of the source. The calls are words filed in the database; no cut-off is given here.

Key:
A-375 = test: Cytotoxicity against human A-375 cells assessed as cell viability incubated for 48 hrs by MTT assay; assay type: functional, cell-based; details: A-375, 48 h
How it was run: (§1)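 5000 cells/well preincubated 24 h at 37 °C, 5% CO₂, then exposed to 3.1–100 μM for 48 h; untreated control, 5-FU positive control. MTT at 0.5 mg/mL in FBS-free DMEM for 4 h, formazan dissolved in DMSO, absorbance read at 570 nm. IC50 taken as half-maximal inhibitory concentration; mean ± SD of at least three independent experiments.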

A549 = test: Cytotoxicity against human A549 cells assessed as cell viability incubated for 48 hrs by MTT assay; assay type: functional, cell-based; details: A549, 48 h
How it was run: (§2)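 Cells seeded at 5000/well, held 24 h at 37 °C, 5% CO2, then exposed 48 h to 100, 50, 25, 12.5, 6.3 or 3.1 μM, with an untreated control. Then 0.5 mg mL⁻¹ MTT in FBS-free DMEM for 4 h at 37 °C, formazan dissolved in DMSO and read at 570 nm. IC50 is the mean ± SD of at least three independent experiments; 5-FU served as positive control.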

COLO-829 = test: Cytotoxicity against human COLO-829 cells assessed as cell viability incubated for 48 hrs by MTT assay; assay type: functional, cell-based; details: COLO-829, 48 h; how it was run: as §2
HeLa [1] = test: Cytotoxicity against human HeLa cells assessed as cell viability incubated for 48 hrs by MTT assay; assay type: functional, cell-based; how it was run: as §1
HepG2 = test: Cytotoxicity against human HepG2 cells assessed as cell viability incubated for 48 hrs by MTT assay; assay type: functional, cell-based; details: HepG2, 48 h; how it was run: as §2
[2] = Cytotoxicity against human HaCaT cells assessed as cell viability incubated for 48 hrs by MTT assay; assay type: toxicity, cell-based; how it was run: as §2
[3] = Selectivity index, ratio of IC50 for cytotoxicity against human HaCaT cells assessed as cell viability to IC50 for cytotoxicity against human A549 cells assessed as cell viability; assay type: toxicity, cell-based; details: HaCaT cells versus A549 cells
How it was run: (§3)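 Selectivity index is IC50 in non-cancer HaCaT keratinocytes divided by IC50 in the cancer line. Both IC50 values came from MTT viability after 48 h exposure (5000 cells/well, 3.1–100 μM, absorbance at 570 nm), each a mean of at least three independent experiments.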

[4] = Selectivity index, ratio of IC50 for cytotoxicity against human HaCaT cells assessed as cell viability to IC50 for cytotoxicity against human HeLa cells assessed as cell viability; assay type: toxicity, cell-based; details: HaCaT cells versus HeLa cells, read-out: Ratio IC50; how it was run: as §3
[5] = Selectivity index, ratio of IC50 for cytotoxicity against human HaCaT cells assessed as cell viability to IC50 for cytotoxicity against human HepG2 cells assessed as cell viability; assay type: toxicity, cell-based; details: HaCaT cells versus HepG2 cells; how it was run: as §3
HeLa [6] = test: Antiproliferative activity against human HeLa cells assessed as inhibition of colony formation at 1.5 to 12 uM incubated for 14 days by crystal violet staining based analysis; assay type: functional, cell-based; details: dose 1.5-12 µM, time 14.0 day
How it was run: (§4)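 1000 HeLa cells per 3.5 cm dish, treated after attachment with 0, 1.5, 3, 6 or 12 μM for 14 days, medium refreshed every 2 days. Cells were fixed in 100% methanol for 30 min and stained with 0.1% crystal violet for 30 min. Colonies were imaged and counted, normalised to control wells. At least triplicate.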

HeLa [7] = test: Antiproliferative activity against human HeLa cells assessed as inhibition of colony formation at 12 uM incubated for 14 days by crystal violet staining based analysis; assay type: functional, cell-based; details: time 14.0 day; how it was run: as §4
HeLa [8] = test: Anti-migration activity in human HeLa cells assessed as increase in wound width at 14.5 uM incubated 24 hrs by wound-healing assay (reference value: 61%); assay type: functional
HeLa [9] = test: Anti-migration activity in human HeLa cells assessed as inhibition of cell migration at 14.5 uM incubated 24 hrs by wound-healing assay; assay type: functional; set-up: scale not given: the % may be the effect or the level left
HeLa [10] = test: Induction of apoptosis in human HeLa cells assessed as viable cells at 3.7 uM incubated for 48 hrs by Annexin V-FITC/PI staining based flow cytometry analysis (reference value: 91.2%); assay type: functional; details: read-out: Activity
HeLa [11] = test: Induction of apoptosis in human HeLa cells assessed as early apoptotic cells at 3.7 uM incubated for 48 hrs by Annexin V-FITC/PI staining based flow cytometry analysis (reference value: 2.56%); assay type: functional
HeLa [12] = test: Induction of apoptosis in human HeLa cells assessed as late apoptotic cells at 3.7 uM incubated for 48 hrs by Annexin V-FITC/PI staining based flow cytometry analysis (reference value: 6.10 %); assay type: functional
HeLa [13] = test: Induction of apoptosis in human HeLa cells assessed as necrotic cells at 3.7 uM incubated for 48 hrs by Annexin V-FITC/PI staining based flow cytometry analysis (reference value: 0.12%); assay type: functional
HeLa [14] = test: Induction of apoptosis in human HeLa cells assessed as viable cells at 7.3 uM incubated for 48 hrs by Annexin V-FITC/PI staining based flow cytometry analysis (reference value: 91.2%); assay type: functional; details: read-out: Activity
HeLa [15] = test: Induction of apoptosis in human HeLa cells assessed as early apoptotic cells at 7.3 uM incubated for 48 hrs by Annexin V-FITC/PI staining based flow cytometry analysis (reference value: 2.56%); assay type: functional
HeLa [16] = test: Induction of apoptosis in human HeLa cells assessed as late apoptotic cells at 7.3 uM incubated for 48 hrs by Annexin V-FITC/PI staining based flow cytometry analysis (reference value: 6.10 %); assay type: functional
HeLa [17] = test: Induction of apoptosis in human HeLa cells assessed as necrotic cells at 7.3 uM incubated for 48 hrs by Annexin V-FITC/PI staining based flow cytometry analysis (reference value: 0.12%); assay type: functional
HeLa [18] = test: Induction of apoptosis in human HeLa cells assessed as viable cells at 14.5 uM incubated for 48 hrs by Annexin V-FITC/PI staining based flow cytometry analysis (reference value: 91.2%); assay type: functional; details: read-out: Activity
HeLa [19] = test: Induction of apoptosis in human HeLa cells assessed as early apoptotic cells at 14.5 uM incubated for 48 hrs by Annexin V-FITC/PI staining based flow cytometry analysis (reference value: 2.56%); assay type: functional
HeLa [20] = test: Induction of apoptosis in human HeLa cells assessed as late apoptotic cells at 14.5 uM incubated for 48 hrs by Annexin V-FITC/PI staining based flow cytometry analysis (reference value: 6.10 %); assay type: functional
HeLa [21] = test: Induction of apoptosis in human HeLa cells assessed as necrotic cells at 14.5 uM incubated for 48 hrs by Annexin V-FITC/PI staining based flow cytometry analysis (reference value: 0.12%); assay type: functional
HeLa [22] = test: Induction of apoptosis in human HeLa cells assessed as necrotic cells incubated for 48 hrs by Annexin V-FITC/PI staining based flow cytometry analysis; assay type: functional, cell-based; details: dose 3.7-14.5 µM
HeLa [23] = test: Induction of ROS production in human HeLa cells at 3.7 uM incubated for 48 hrs by H2DCFDA dye-based flow cytometry analysis; assay type: functional
How it was run: (§5)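 HeLa cells exposed to 0, 3.7, 7.3 or 14.5 μM for 48 h, trypsinised, washed in PBS, then loaded with H₂DCFDA (final 10 μM) at 37 °C for 30 min in the dark. DCF fluorescence (ex 498/em 522 nm) read by flow cytometry and expressed as percent of untreated cells. At least triplicate.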

HeLa [24] = test: Induction of ROS production in human HeLa cells at 7.3 uM incubated for 48 hrs by H2DCFDA dye-based flow cytometry analysis; assay type: functional; how it was run: as §5
HeLa [25] = test: Induction of ROS production in human HeLa cells at 14.5 uM incubated for 48 hrs by H2DCFDA dye-based flow cytometry analysis; assay type: functional; how it was run: as §5
HeLa [26] = test: Induction of ROS production in human HeLa cells incubated for 48 hrs by H2DCFDA dye-based flow cytometry analysis; assay type: functional, cell-based; details: dose 3.7-14.5 µM; how it was run: as §5
Mitochondrial membrane [27] = test: Induction of mitochondrial membrane potential depolarization in human HeLa cells assessed as decrease in red to green fluorescence intensity ratio at 3.7 to 14.5 uM incubated for 48 hrs by JC-1 staining based flow cytometric analysis; details: dose 3.7-14.5 µM
How it was run: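 HeLa cells attached overnight, then treated at 0, 3.7, 7.3 or 14.5 μM for 48 h and stained with JC-1. Red (590 nm) and green (527–529 nm) fluorescence measured by flow cytometry. Red/green ratio expressed as percent of untreated cells; one-way ANOVA, at least triplicate.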

Mitochondrial membrane [28] = test: Induction of mitochondrial membrane potential depolarization in human HeLa cells assessed as green fluorescence intensity at 3.7 uM incubated for 48 hrs by JC-1 staining based flow cytometric analysis (reference value: 3.28); assay type: cell membranes
How it was run: (§6)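 HeLa cells grown in 10 cm dishes and left to attach overnight, then treated 48 h at 0, 3.7, 7.3 or 14.5 μM. Stained with JC-1 per kit instructions. Red (J-aggregate, 590 nm) and green (monomer, 527–529 nm) fluorescence read by flow cytometry. Red/green ratio expressed as % of untreated cells. At least triplicate; one-way ANOVA.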

Mitochondrial membrane [29] = test: Induction of mitochondrial membrane potential depolarization in human HeLa cells assessed as red fluorescence intensity at 3.7 uM incubated for 48 hrs by JC-1 staining based flow cytometric analysis (reference value: 95.8); assay type: cell membranes; how it was run: as §6
Mitochondrial membrane [30] = test: Induction of mitochondrial membrane potential depolarization in human HeLa cells assessed as green fluorescence intensity at 7.3 uM incubated for 48 hrs by JC-1 staining based flow cytometric analysis (reference value: 3.28; assay type: cell membranes; how it was run: as §6
Mitochondrial membrane [31] = test: Induction of mitochondrial membrane potential depolarization in human HeLa cells assessed as red fluorescence intensity at 7.3 uM incubated for 48 hrs by JC-1 staining based flow cytometric analysis (reference value: 95.8); assay type: cell membranes; how it was run: as §6
Mitochondrial membrane [32] = test: Induction of mitochondrial membrane potential depolarization in human HeLa cells assessed as green fluorescence intensity at 14.5 uM incubated for 48 hrs by JC-1 staining based flow cytometric analysis (reference value: 3.28); assay type: cell membranes; how it was run: as §6
Mitochondrial membrane [33] = test: Induction of mitochondrial membrane potential depolarization in human HeLa cells assessed as red fluorescence intensity at 14.5 uM incubated for 48 hrs by JC-1 staining based flow cytometric analysis (reference value: 95.8); assay type: cell membranes; how it was run: as §6

CN(C)CCNCCc1ccc2c(Cl)cc(Cl)c(N)c2n1.Cl.Cl.Cl
IC50 (A-375): 38.1 µM
IC50 (A549): 16.2 µM
IC50 (COLO-829): 40.2 µM
IC50 (HeLa [1]): 14.5 µM
Activity (HeLa [1]; dose <= 100.0 µM): Dose-dependent-effect
IC50 (HepG2): 16.6 µM
IC50 at 48 h [2]: 41.1 µM
selectivity ratio [3]: 2.5
selectivity ratio [4]: 2.8
selectivity ratio [5]: 2.5
Activity (HeLa [6]): Active
Activity (HeLa [7]): Active
Activity (HeLa [8]): 74%
Activity (HeLa [9]): 33%
viability at 3.7 µM (HeLa [10]): 90.6%
Activity (HeLa [11]): 2.56%
Activity (HeLa [12]): 6.48%
Activity (HeLa [13]): 0.33%
viability at 7.3 µM (HeLa [14]): 85.3%
Activity (HeLa [15]): 6.06%
Activity (HeLa [16]): 8.49%
Activity (HeLa [17]): 0.1%
viability at 14.5 µM (HeLa [18]): 49.3%
Activity (HeLa [19]): 21.6%
Activity (HeLa [20]): 28.9%
Activity (HeLa [21]): 0.15%
Activity (HeLa [22]): Dose-dependent-effect
Activity (HeLa [23]): 125%
Activity (HeLa [24]): 138%
Activity (HeLa [25]): 150%
Activity (HeLa [26]): Dose-dependent-effect
Activity (Mitochondrial membrane [27]): Active
Flu intensity (Mitochondrial membrane [28]): 5.51
Flu intensity (Mitochondrial membrane [29]): 93.9
Flu intensity (Mitochondrial membrane [30]): 8.25
Flu intensity (Mitochondrial membrane [31]): 91.2
Flu intensity (Mitochondrial membrane [32]): 37.3
Flu intensity (Mitochondrial membrane [33]): 61.8

O=c1[nH]cc(F)c(=O)[nH]1 [FLUOROURACIL]
IC50 (A549): 72.6 µM
IC50 (COLO-829): 48.7 µM
IC50 (HeLa [1]): 14.5 µM
IC50 (HepG2): 16.6 µM
IC50 at 48 h [2]: 30 µM
